Measurements reported in paper PMC2671235 (Biochemistry, 2009).
“Also recorded” adds a separate entry of the source. Like-named read-outs stand apart in the source and are kept apart here. Ends that are not written are not given here.

Key:
[1] = Far-UV CD of free peptides; format: physicochemical; settings: TFE up to 60%, with or without calcium
Procedure, shortened: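 Peptides were run at […] in 20 mM Tris, 3 mM DTT, 0.2 mM EDTA, pH 7.5, without or with 5 mM calcium. TFE was added up to 60% final. Buffer-corrected ellipticity was converted to mean residue ellipticity. Fraction helicity was taken from [Θ]222 against temperature-dependent fully coiled and fully helical reference values.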

[2] = molecular target: T1, S100A11 (Homo sapiens, UniProt P31949); assay: ITC of AnII binding to Ca2+-S100A11
T1 sequence (P31949 1-105): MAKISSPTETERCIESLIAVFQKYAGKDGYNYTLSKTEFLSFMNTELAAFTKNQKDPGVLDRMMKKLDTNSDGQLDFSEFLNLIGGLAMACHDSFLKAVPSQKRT
Procedure, shortened: (§1)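 Isothermal titration calorimetry in 20 mM Tris, 0.2 mM EDTA, 1 mM TCEP, pH 7.5. S100A10 was run with 5 mM calcium or without calcium; Ca2+-S100A11 was run with or without 100 mM NaCl. Protein and peptide were co-dialysed at 4°C. Screens injected 2 μL of about 0.75 mM peptide into about 20–25 μM protein at 10 and 25°C, continuing to saturation when heat appeared. Integrated heats were fit to two sequential sites per dimer, over five temperatures. ΔCp was taken from the slope of ΔHcal against temperature.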

[3] = molecular target: T2, S100A10 (Homo sapiens, UniProt P60903); assay: Far-UV CD difference spectra, AnII with S100A10; format: binding
Procedure, shortened: (§2)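 Recombinant S100 protein expressed in E. coli BL21(DE3), purified by phenyl-Sepharose and Sephadex G-75; S100A10 eluted in 8 M urea and refolded by dialysis. Far-UV CD recorded 250–200 nm on 10 μM protein plus 50 μM peptide in binding buffer with 5 mM calcium. Difference spectrum: complex minus free peptide minus free protein, converted to mean residue ellipticity assuming saturated sites. Fraction helicity derived from [Θ]222 against temperature-dependent coil and helix reference values.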

[4] = molecular target: T1, S100A11; assay: Far-UV CD difference spectra, peptide with S100A11; format: binding; settings: for fractional helicity upon binding: far-UV CD difference spectra, 10 μM protein, 50 μM peptide, 5 mM calcium; for coil-to-helix transition upon binding: far-UV CD, Ca2+-S100A11
Procedure, shortened: as §2

[5] = test system: S100A10; settings: literature; ref [15]; cited from earlier work
[6] = Analytical equilibrium ultracentrifugation; format: physicochemical; settings: 4°C, 35,000 rpm, 20 mM Tris, 1 mM TCEP, 0.2 mM EDTA, pH 7.5, absence or presence of 5 mM calcium; single species fit
Procedure, shortened: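 Peptides were N-terminally acetylated; AnII carried an added C-terminal Tyr. Concentrations came from ε280 of 5,500 (AnI) and 1,490 (AnII) M−1 cm−1. Radial distributions were fitted to a single-species equilibrium equation using partial specific volumes of 0.748 (AnI) and 0.745 (AnII) cm3/g.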

[7] = molecular target: T2, S100A10; assay: ITC of AnII binding to S100A10
Procedure, shortened: as §1

[8] = test system: sixteen members of S100 protein family; assay: Screen of peptides against S100 family; format: binding, human; settings: S100 proteins other than the partners found (S100A6, S100A10, S100A11)
[9] = test system: S100A11; settings: cited from earlier work
[10] = test system: Ca2+-S100P; settings: ref [25], cited from earlier work
[11] = test system: calmodulin; settings: ref [27]; cited from earlier work
[12] = molecular target: T3, S100A6 (Homo sapiens, UniProt P06703); assay: ITC of AnI binding to Ca2+-S100A6; settings: different temperatures, relative to free energy of binding
Procedure, shortened: (§3)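 VP-ITC in 20 mM Tris, 0.2 mM EDTA, 1 mM TCEP, pH 7.5 with 5 mM calcium. Protein and peptide were co-dialysed with three buffer changes at 4°C. Because of its limited solubility, the AnI peptide was placed in the cell and the S100 protein titrated from the syringe. Runs were done at five temperatures (15–35°C). Integrated injection heats were fitted to a two identical non-interacting sites per dimer model.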

[13] = molecular target: T3, S100A6; assay: Far-UV CD difference spectra, AnI with S100A6; format: binding
[14] = molecular target: T1, S100A11; assay: Trp fluorescence titration of AnI with S100A11; format: binding
Procedure, shortened: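 Intrinsic Trp emission of 2 μM peptide, excited at 295 nm and read at 305–400 nm. Protein was added stepwise in 1.2 μM increments to 10 μM, a final 5:1 protein:peptide ratio. Emission intensity and maximum were followed. Kd came from fitting the intensity change against protein concentration to a model with two identical sites per dimer.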

[15] = test system: calmodulin; assay: Trp fluorescence screen of AnI against calmodulin; format: binding; settings: protein:peptide ratio up to 5:1
Procedure, shortened: (§4)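 This screen used a thermostated cell, 295 nm excitation, and emission scanned over 305–400 nm. Concentrated protein in assay buffer was added stepwise to 2 μM AnI, up to 10 μM protein (5:1). For Trp-containing S100A1, A3, A8, A9 and A13, AnI was instead added to 2 μM protein up to 5:1 peptide:protein, and protein-only spectra were subtracted.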

[16] = test system: S100 protein family members (S100A1-S100A13, S100B, S100P, S100Z); assay: Trp fluorescence screen of AnI against other S100 proteins; format: binding, human; settings: any S100 protein other than S100A11 and S100A6; protein:peptide ratio up to 5:1
Procedure, shortened: as §4

[17] = molecular target: T3, S100A6; assay: Trp fluorescence titration of AnI with S100A6; format: binding
[18] = molecular target: T1, S100A11; assay: ITC of AnI binding to Ca2+-S100A11
Procedure, shortened: as §3

[19] = Trp fluorescence emission of free AnI; format: physicochemical; settings: free AnI in solution, excitation 295 nm, emission 305-400 nm, pH 7.5
[20] = test system: S100A6 variants (Y73F, Y84S, Y73F/Y84S); assay: Binding affinity of AnI for substituted S100A6 variants; set-up: species or system human; settings: data not shown
[21] = test system: S100A6-Y84S; assay: Far-UV CD difference spectra, AnI with S100A6-Y84S; format: binding, human; settings: 5 mM calcium
Procedure, shortened: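 Spectra of 10 μM protein with 50 μM AnI in 5 mM calcium binding buffer were recorded at 250–200 nm. The difference spectrum was complex minus free peptide minus free protein, converted to mean residue ellipticity assuming saturated sites.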

[22] = ITC screen and calcium dependence
[23] = slope of ΔHcal vs temperature, ITC at 5 temperatures
[24] = literature, AnII labeled with Prodan in that study, ref [15]
[25] = 5 mM calcium, pH 7.5, excitation 295 nm

T2 sequence (P60903 whole entry): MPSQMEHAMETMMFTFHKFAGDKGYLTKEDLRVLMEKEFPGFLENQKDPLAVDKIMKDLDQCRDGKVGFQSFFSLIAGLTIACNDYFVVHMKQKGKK

Substance: Ac-STVHEILSKLSLEGY [AnII]
- secondary structure in TFE [1]: far-UV CD spectra characteristic of helices
- effect of ionic strength on thermodynamics of binding ([2]; 100 mM NaCl): did not have any effect on the thermodynamics of binding
- enthalpy of binding (sign/size) ([2]; ITC): endothermic but small relative to the Gibbs energy of binding
- binding [2, 22]: this binding to S100A11 is also modulated by calcium; also recorded: AnII has been found to bind S100A10 and Ca^2+-S100A11
- ΔCp,exp [2, 23]: −1.1±0.2 kJ/(mol·K)
- helicity when bound ([3]; compared to AnII bound to S100A11): AnII becomes more helical when bound to S100A10 compared to when it is bound to S100A11
- coil-to-helix transition upon binding ([3]; far-UV CD, S100A10): undergo a coil-to-helix transition upon binding
- fractional helicity upon binding [4]: 0.57
- coil-to-helix transition upon binding [4]: undergo a coil-to-helix transition upon binding
- binding [5]: S100A10 binds AnII but not AnI
- molecular mass in solution (oligomeric state) [6]: 1.9 ± 0.16 kDa
- effect of calcium on ITC binding ([7]; 5 mM calcium compared with absence of calcium): very similar to the data obtained in the absence of calcium
- binding [7, 22]: the binding is independent of calcium; also recorded: AnII has been found to bind S100A10
- enthalpy of binding (sign/size) ([7]; ITC, total enthalpy from both binding sites, entire temperature range): large and negative; also recorded: exothermic
- ΔCp,exp [7, 23]: −2.4±0.3 kJ/(mol·K)
- binding to the other S100 proteins [8]: bind to only these S100 proteins and not the others
- binding ([9]; NMR spectroscopy, ref [16]): AnII can interact with Ca^2+-S100A11
- binding [9, 24]: S100A11 binds AnI but not AnII

Substance: melittin: peptide with the ability to bind both S100P and calmodulin
- ΔCp ([10]; melittin binding to Ca2+-S100P): −2.5±0.5 kJ/(mol·K)
- binding [10]: has the ability to bind both S100P
- binding [11]: has the ability to bind both S100P ([25]) and calmodulin

Substance: Ac-AMVSEFLKQAWFIE [AnI]
- secondary structure in TFE [1]: far-UV CD spectra characteristic of helices
- enthalpy of binding (sign/size) [12]: either negative or positive but small relative to the free energy of binding
- far-UV CD difference spectrum ([13]; AnI with Ca2+-S100A6 wild type, 10 μM protein, 50 μM AnI, 5 mM calcium): A noted lower elipticity
- coil-to-helix transition upon binding ([13]; far-UV CD, Ca2+-S100A6): undergo a coil-to-helix transition upon binding
- Kd [14]: 5 ± 1 µM
- fluorescence emission maximum wavelength of AnI in presence of Ca2+-S100A11 [14, 25]: 350 nm
- change in Trp emission spectra without calcium ([14]; S100A11 in the absence of calcium): very little change in the emission spectra
- binding ([14]; Trp fluorescence screen, Ca2+-S100A11): AnI has been found to bind Ca^2+-S100A6 and Ca^2+-S100A11
- change in Trp fluorescence / binding in screen [15]: did not show changes in Trp fluorescence; also recorded: Neither peptide was found to bind to calmodulin
- fractional helicity upon binding [4]: 0.59
- coil-to-helix transition upon binding [4]: undergo a coil-to-helix transition upon binding
- change in Trp fluorescence (emission maximum or intensity) in screen [16]: did not show changes in Trp fluorescence
- fluorescence emission maximum wavelength of AnI upon addition of Ca2+-S100A6 [17, 25]: 352 nm
- change in Trp fluorescence without calcium ([17]; S100A6 in the absence of calcium): No changes in Trp-fluorescence
- binding ([17]; Trp fluorescence screen, Ca2+-S100A6): AnI has been found to bind Ca^2+-S100A6
- binding [5]: S100A10 binds AnII but not AnI
- Kd [18]: 5 ± 2 µM
- temperature dependence of dissociation constant ([18]; ITC, 15-35°C): does not depend significantly on temperature
- enthalpy of binding ΔHcal at 15°C ([18]; ITC, 15°C, 5 mM calcium): -0.96 kcal/mol
- enthalpy of binding ΔHcal at 35°C ([18]; ITC, 35°C, 5 mM calcium): -7.17 kcal/mol
- free energy of binding ΔG=−RTln(Kd) ([18]; per binding site, from ITC Kd): ≈ 30 kJ/mol; also recorded: ≈ 26 kJ/mol
- ΔCp,exp ([18]; slope of ΔHcal vs temperature, ITC 15-35°C, 5 mM calcium): −1.3±0.2 kJ/(mol·K)
- molecular mass in solution (oligomeric state) [6]: 1.9 ± 0.07 kDa
- binding to the other S100 proteins [8]: bind to only these S100 proteins and not the others
- fluorescence emission maximum wavelength of free AnI [19]: approximately 359 nm
- effect of S100A6 substitutions on binding affinity [20]: the substitutions do not have a significant effect on the binding affinity
- binding [9, 24]: S100A11 binds AnI but not AnII
- far-UV CD difference spectrum [21]: the difference spectrum for the Y84S variant has a similar spectrum to that of the wild type
